# Bfl-1 A1 inh: caspase 3/7 activation in MEF A1-2A-BIM cells, primary screen, A1 inhibitor project, cell-based, luminescence, HTS; Caspase-Glo 3/7 luminescence, 3 h; percent of clofoctol response, vehicle zero; caspase activation, % (no concentration beside the values); 330,000 compounds, 0.066% hits;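 active = over half of replicate activation scores above 10%, or exactly half above 10 with the replicate mean above 10; inconclusive = replicate mean below 10 yet half the replicates above 10; inactive = over half of replicates below 10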
# T cruzi repl: inhibitors of intracellular T. cruzi growth, primary screen, luminescence, NIH3T3 host cells. 300,000 compounds, 1.4% hits. inhibition, % (test concentration not listed). T. cruzi beta-gal in NIH3T3, 90 h;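 active = mean inhibition across valid replicates above about 55%, limit read from the data; inconclusive = mean below that limit but half or more replicates reach it; inactive = mean below it, under half of replicates reach it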;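 also: signal also drops with host cell toxicity which is not excluded here; 0% = plate median of DMSO wells and 100% = zero luminescence signal; higher percent means less beta-gal luminescence so fewer parasites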
#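 System – NIH/3T3 host cells with β-galactosidase reporter T. cruzi · Doses – single 50 nL compound addition per well in DMSO · Reagent – 5000 T. cruzi trypomastigotes/well · Medium – Low-serum DMEM with 2% FBS · Timing – ≥90 h infection period, 3 h prior cell attachment · Evaluation – parasite load inhibition, % · Technique – GalScreen luminescence, 60 min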
# Beta apoptosis: inhibitors of cytokine-induced beta cell apoptosis, primary screen, luminescence | INS-1E cytokine-induced death, ATP luminescence, 48 h; percent of positive-control rescue, neutral wells zero | protection from apoptosis, % (concentration not given with the values) | 300,000 compounds, 0.8% hits | AID 435005, 2010;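 active = Every replicate reaches about 75%, or at least half do and their mean reaches it too, limit read from the data; inconclusive = At least half of replicates reach the limit but their mean does not; inactive = Under half of replicates reach the limit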;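 also: 0% = cytokine-treated negative control wells and 100% = positive control rescue; higher means more ATP so stronger rescue from cytokine killing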
# KLF5 inhibitor: KLF5 expression inhibitors, primary screen, DLD-1 cells, luminescence | 290,000 compounds, 0.23% hits | AID 1700, 2009 | inhibition, % at 5 µM | DLD-1 KLF5 promoter-luciferase reporter;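 active = inhibition above a per-plate limit of that plate's mean compound inhibition plus 3 SD, cut at about 60% in these data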;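 also: 0% = DMSO wells and 100% = LY294002 at 200 µM; higher means less KLF5 promoter-driven luciferase light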
# HIF activator: HIF pathway transcriptional activators, primary screen, cell-based, U2OS HRE-luciferase, luminescence | U2OS HRE-luciferase reporter; normalized: DMSO 0%, desferrioxamine 100% | activation, % at 7.5 µM (by protocol) | 300,000 compounds, 0.32% hits;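 active = mean activation of at least 10% of the iron chelator positive control signal, with at least half of replicates also reaching 10%; inconclusive = mean and replicate majority disagree about reaching 10%; inactive = mean and most replicates under 10%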
# * = called active by the depositor; ? = inconclusive; . = no result shown. Sampled rows, rich in hits. Any-hit rate of the full collection: about 2.3%.
SMILES,Bfl-1 A1 inh,T cruzi repl,Beta apoptosis,KLF5 inhibitor,HIF activator
CCOc1ccc(C(=O)NCCc2cnc[nH]2)cc1,0,50,-6,-20,1
Cc1ccc2nc(-c3ccsc3)c(NC3CCCC3)n2c1,0,8,-11,-58,3
N#CC1(NC(=O)Cn2ncc(Cl)c(Cl)c2=O)CCCCC1,1,63*,-13,.,-1
COc1ccc(CN2CCN(CCCc3ccccc3)CC2)c(OC)c1,0,41,-3,6,0
CC(C(=O)Nc1ccc(S(=O)(=O)N2CCCC2)cc1)N(C)CC(=O)Nc1cccc(F)c1 (stereo unspecified),0,.,10,.,.
C/C(CC(=O)Nc1ccc2c(c1)OCCO2)=N\NC(=O)COc1ccc(Cl)c(C)c1,2,-20,2,-1,0
CCOC(=O)C1=C(C)N=C2c3ccccc3C(=O)C2C1c1ccc(Cl)cc1 (stereo unspecified),0,61*,-13,-17,-1
CCOC(=O)c1c(S(=O)(=O)NC2CCN(C(=O)OCC)CC2)c(C)n(C)c1C,1,-1,-2,-16,.
CCOc1ccc(OCC(O)CNC2CCN(Cc3ccccc3)CC2)cc1 (stereo unspecified),-1,57*,-2,-18,0
CC(=O)N/N=C/c1c(C)[nH]n(-c2ccccc2)c1=O,0,-2,3,-17,0
Cc1ccnc2c1ccc1ccccc12,-1,-3,.,-2,0
Cc1ccc(NC(=O)c2cc(S(=O)(=O)NCCC3=CCCCC3)ccc2F)cc1,0,-9,105*,10,-1
Cc1cc(Cn2ccnc2)c(C)c([N+](=O)[O-])c1Cn1ccnc1,-1,60*,-1,12,-1
O=C(Nc1cccc([N+](=O)[O-])c1)c1cc2ccccc2cc1O,-5,-10,100*,-60,4
COc1ccc(C(CC(=O)Nc2cc(OC)cc(OC)c2)n2cccc2)cc1 (stereo unspecified),0,56*,-1,5,0
COC(=O)c1cc2c(ccn2-c2ccc(F)cc2)n1Cc1ccc(OC(C)=O)cc1,1,58*,1,-33,0
O=C(CSc1nc(Nc2ccccc2)nc(N2CCOCC2)n1)Nc1ccc([N+](=O)[O-])cc1,1,57*,2,-3,0
Cc1ccc2c(c1)N(CC(=O)NC1CCCC1)C(=O)c1cccnc1O2,1,-1,-5,-29,0
O=[N+]([O-])c1nn(-c2ccc3c(c2)OCCO3)n(O)c1=NC1CCCCC1,0,42,10,-89,2
O=C(N/N=C/c1cc2c(cc1Cl)OCO2)c1cccc(Br)c1,0,9,1,-48,3
COc1ccc(-n2c(C)cc(-c3cn4cccc(C)c4n3)c2C)cc1,0,38,1,-24,-1
O=C(Nc1cc(C(F)(F)F)ccc1-n1cncn1)c1ccc(Cl)cc1,-1,21,.,-39,0
Cc1ccc2c(c1)N(CC(=O)Nc1ncccc1C)C(=O)C(C(C)C)O2 (stereo unspecified),0,-4,6,-10,1
Cc1c(C2(O)CCCCC2)[nH]c2cc(C(F)(F)F)ccc12,-1,.,15,.,.
O=[N+]([O-])c1ccc(N2CCN(S(=O)(=O)c3ccccc3)CC2)cc1NCc1cccnc1,0,20,3,-30,-1
SMILES,Bfl-1 A1 inh,T cruzi repl,Beta apoptosis,KLF5 inhibitor,HIF activator
N=c1c2c(ncn1CCCO)Oc1ccc3ccccc3c1C2c1ccccc1 (stereo unspecified),0,22,111*,-12,0
CCOCCOC(=O)c1[nH]c2c(c1C)C(=O)CC(c1cc(OC)c(OC)c(OC)c1)C2 (stereo unspecified),0,-9,25,7,0
COc1cccc(CN2CCN(Cc3cccc(Oc4ccccc4)c3)CC2)c1OC,-1,12,-7,-14,-1
Cc1[nH]c2ccccc2c1/C=N/Nc1nc2ccccc2[nH]1,-1,?,118*,-45,3
Cc1ccc(C(=O)N(Cc2cccnc2)Cc2cc3cc(C)ccc3n3nnnc23)cc1,-1,67*,-3,-11,0
CCC(CNc1cc(OC)cc2cccnc12)NC1CCCCC1 (stereo unspecified),0,41,101*,-15,-11
CCOC(=O)C1CCCN(CC(=O)NC2=Nc3ccccc3N=C(C)C2c2ccccc2)C1 (stereo unspecified),0,3,9,13,-1
COC(=O)c1ccc2[nH]c3cccc(/C(=C/c4ccccc4)c4ccccc4)c3c2c1,2,24,109*,-4,0
C=C1C(=O)O[C@@]23[C@H]1CC[C@@H](C)[C@@H]2CC[C@@]1(C)O[C@@H]31,0,.,-3,.,.
CC(=O)Nc1ccc(NC(=O)COC(=O)COc2ccc3ccccc3c2)cc1,-3,.,1,.,.
CCN(CCCC(=O)c1ccc(F)cc1)CCc1ccccc1,1,58*,.,-14,-19
CC1CCC(C(C)C)C(OC(=O)Cn2c(-c3ccc(Cl)cc3)[n+](C)c3ccccc32)C1 (stereo unspecified),0,52,100*,-17,0
C[C@@H](C(=O)Nc1nc2ccc(F)cc2s1)N1C(=O)C2CC=CCC2C1=O (stereo partly specified),0,-16,-4,18,1
Cc1cccc(NS(=O)(=O)c2ccc(NC(=O)CN(c3cc([N+](=O)[O-])ccc3C)S(C)(=O)=O)cc2)c1,0,75*,111*,0,0
Cc1cccc2sc(NNC(=O)c3ccc(S(=O)(=O)N4CCc5ccccc5C4)cc3)nc12,1,60*,92*,25,14*
COc1ccc(C2CC(c3ccc(Br)cc3)=NN2C(=O)CSC2=NN3CCCC(=O)N=C3S2)cc1 (stereo unspecified),0,60*,0,-8,-1
CC(=O)Nc1ccc(C(=O)N/N=C/c2ccccc2OC(=O)c2ccc(Cl)cc2)cc1,0,-6,23,-11,0
COc1cc2c(cc1OC)CN(c1nc(CN3CCCC3)nc3sc(C)c(C)c13)CC2,-2,69*,2,-12,0
COc1ccc2cc(C3(C)NC(=O)N(CC(=O)N4CCCCC4)C3=O)ccc2c1 (stereo unspecified),2,.,-6,.,.
CCCCCCCCCCOC(=O)Cn1c(COc2cccc(C)c2)[n+](C)c2ccccc21,-1,58*,99*,-17,1
CCOC(=O)c1sc2c(c1C)c(=O)n(Cc1ccccc1)c(=O)n2CCN(C)C,0,59*,-1,5,-1
OCCN1CCN(CCOc2cccc(Cl)c2)CC1,0,66*,6,-28,1
CCOC(=O)c1cc(-c2ccccc2)sc1NC(=O)CN1C(=O)NC(CC)(c2ccccc2)C1=O (stereo unspecified),-1,66*,-2,-18,-1
Cc1cc(C(=O)NCC23CC4CC(CC(C4)C2)C3)c(C)o1,0,61*,6,-10,0
